{"data": "Experimental data pooled from the literature", "target": "Mitogen-activated protein kinase 1 (MAPK1, Homo sapiens, UniProt P28482)", "note": "Each line is one published result; the experiments were not run side by side."}
{"Compound": "Cc1cnc(NC2CCOCC2)nc1-n1cnc(C(=O)NC(CN)c2cc(F)cc(Cl)c2)c1 (stereo not drawn)", "observed": "enzyme activity", "mode": "inhibitor", "method": "radiometric", "concentration": "1 µM", "endpoint": "remaining activity", "result": "2%"}
{"Compound": "Cc1ccc(NC(=O)c2ccc(CN3CCN(C)CC3)cc2)cc1Nc1nc(-c2cccnc2)cs1", "observed": "cell-free assay", "concentration": "0.5 µM", "endpoint": "remaining signal", "result": "91.6%"}
{"Compound": "CC(C)(O)[C@H]1CC[C@H](Nc2ccc3ncc(-c4cccc(C(F)(F)F)c4)n3n2)CC1", "observed": "enzyme activity", "mode": "inhibitor", "concentration": "1 µM", "endpoint": "remaining activity", "result": "96%"}
{"Compound": "Cc1sc(C(=O)NC2COC2)cc1-n1cc(NC(=O)Nc2c(F)cccc2Cl)cn1", "observed": "enzyme activity", "mode": "inhibitor", "concentration": "10 µM", "endpoint": "remaining activity", "result": "90.8%"}
{"Compound": "CCN(CC)CCNC(=O)c1c(C)[nH]c(/C=C2\\C(=O)Nc3ccc(F)cc32)c1C", "observed": "enzyme activity", "mode": "inhibitor", "concentration": "10 µM", "endpoint": "inhibition", "result": "1%"}
{"Compound": "COc1cc2c(cc1OC)-c1[nH]nc(Nc3cccc(F)c3)c1C2", "observed": "cell-free assay", "concentration": "0.5 µM", "endpoint": "remaining signal", "result": "85.1%"}
{"Compound": "COc1cc2ncnc(Nc3ccc(Oc4ccccc4)c(C)c3C)c2cc1OC", "observed": "enzyme activity", "mode": "inhibitor", "concentration": "1 µM", "endpoint": "inhibition", "result": "-2%"}
{"Compound": "CC(C)(C)c1nc2c(s1)c1nc(N)ncc1c1ccc(NS(=O)(=O)c3c(F)cccc3F)c(F)c12", "observed": "enzyme activity", "mode": "inhibitor", "method": "radiometric", "concentration": "1 µM", "endpoint": "remaining activity", "result": "99%"}
{"Compound": "COc1cc(Cl)c(C(=O)N[C@@H](CN[C@H]2CC[C@@H](N)CC2)Cc2ccc(C#N)cc2)cc1-c1ccc(CN[C@H](C)c2ccc(C)cc2)o1", "observed": "enzyme activity", "mode": "inhibitor", "concentration": "1 µM", "endpoint": "remaining activity", "result": "92%"}
{"Compound": "CC/C(=N\\NC(=O)NCc1cccc(O)c1)c1ccc(O)c(C)c1O", "observed": "enzyme activity", "mode": "inhibitor", "concentration": "0.1 µM", "endpoint": "inhibition", "result": "-10.1%"}
{"Compound": "Nc1[nH]nc2nnc(-c3c(-c4ccccc4)nn4ccccc34)cc12", "observed": "cell-free assay", "concentration": "0.5 µM", "endpoint": "remaining signal", "result": "87.2%"}
{"Compound": "COc1cc(Nc2cnc(C#N)c(O[C@H](C)CN(C)C)n2)ncc1-c1cnn(C)c1", "observed": "enzyme activity", "mode": "inhibitor", "method": "radiometric", "concentration": "10 µM", "endpoint": "remaining activity", "result": "80%"}
{"Compound": "C[C@H](c1ccc(F)cc1)N(Cc1cccc(C(=O)O)c1)C(=O)c1cnc2ccccc2c1", "observed": "cell-free assay", "method": "competition with immobilised ligand", "concentration": "1 µM", "endpoint": "remaining binding", "result": "99%"}
{"Compound": "CN(c1ncccc1CNc1nc(Nc2ccc3c(c2)CC(=O)N3)ncc1C(F)(F)F)S(C)(=O)=O", "observed": "enzyme activity", "mode": "inhibitor", "concentration": "1 µM", "endpoint": "inhibition", "result": "88.1%"}
{"Compound": "Cc1ccc(-n2nc(C(C)(C)C)cc2NC(=O)Nc2ccc(OCCN3CCOCC3)c3ccccc23)cc1", "observed": "enzyme activity", "mode": "inhibitor", "concentration": "10 µM", "endpoint": "inhibition", "result": "-10%"}
{"Compound": "CN(C)C1CCN(CC#Cc2nn(C3CCCC3)c3nc(NCc4ccccc4)ncc23)C1 (stereo not drawn)", "observed": "enzyme activity", "mode": "inhibitor", "method": "FRET", "concentration": "10 µM", "endpoint": "inhibition", "result": "2%"}
{"Compound": "CCC(=O)N[C@H]1CC[C@@H](C(=O)N(C)c2ccc(-c3nc4ccccc4o3)cc2)C1", "observed": "cell-free assay", "method": "competition with immobilised ligand", "concentration": "1 µM", "endpoint": "remaining binding", "result": "76%"}
{"Compound": "CCOc1cc(-c2nncn2C)ccc1Nc1ncc2cc(C)nc(NCC(C)(C)C)c2n1", "observed": "enzyme activity", "mode": "inhibitor", "method": "FRET", "concentration": "1 µM", "endpoint": "inhibition", "result": "< 15%"}
{"Compound": "COc1cc(/C=C/C(=O)CC(=O)/C=C/c2ccc(O)c(OC)c2)ccc1O", "observed": "enzyme activity", "mode": "inhibitor", "concentration": "1 µM", "endpoint": "activity vs control", "result": "75%"}
{"Compound": "C[C@H](c1ccnc(Nc2nc3ccc(-c4cc(N(C)C)ncn4)cc3[nH]2)c1)N1CCN(C(=O)CC(F)(F)F)CC1", "observed": "cell-free assay", "method": "competition with immobilised ligand", "concentration": "0.1 µM", "endpoint": "remaining binding", "result": "78%"}
{"Compound": "Cc1ccc(C(=O)NCc2ccsc2)cc1C#Cc1cn(C(C)C)c2ncnc(N)c12", "observed": "enzyme activity", "mode": "inhibitor", "concentration": "1 µM", "endpoint": "activity vs control", "result": "98%"}
{"Compound": "Cc1cc(NC(=O)c2cccc3cc(-c4cccc5[nH]nc(N)c45)ccc23)ccc1F", "observed": "enzyme activity", "mode": "inhibitor", "concentration": "0.1 µM", "endpoint": "activity vs control", "result": "100%"}
{"Compound": "COc1cc2ncnc(Nc3ccc(F)c(Cl)c3)c2cc1OCCCN1CCOCC1", "observed": "cell-free assay", "concentration": "0.5 µM", "endpoint": "remaining signal", "result": "103%"}
{"Compound": "Cc1noc([C@H]2C[C@@H](c3ccc(C(F)(F)F)cc3)CN(C(=O)N3CCS(=O)(=O)C3)C2)n1", "observed": "cell-free assay", "method": "competition with immobilised ligand", "concentration": "1 µM", "endpoint": "remaining binding", "result": "100%"}
{"Compound": "CNc1cccc2cc(C(=O)Nc3ccc(C(=O)O)cc3)c(=O)[nH]c12", "observed": "enzyme activity", "mode": "inhibitor", "concentration": "10 µM", "endpoint": "inhibition", "result": "1.3%"}
{"Compound": "Cc1c(NC(=O)c2cc(C(N)=O)nc3cc(F)ccc23)c(C(F)(F)F)nn1Cc1ccc(C#N)cc1", "observed": "cell-free assay", "method": "competition with immobilised ligand", "concentration": "1 µM", "endpoint": "remaining binding", "result": "100%"}
{"Compound": "COc1cccc(-c2cc(=O)c3ccccc3o2)c1N", "observed": "cell-free assay", "concentration": "0.5 µM", "endpoint": "remaining signal", "result": "97.1%"}
{"Compound": "CNCc1ccccc1-c1csc([C@@H](C)Nc2nc(C)nc3cc(OC)c(OC)cc23)c1", "observed": "cell-free assay", "method": "competition with immobilised ligand", "concentration": "1 µM", "endpoint": "remaining binding", "result": "78%"}
{"Compound": "Nc1nc(NC2CCCCC2)sc1C(=O)c1ccccc1", "observed": "enzyme activity", "mode": "inhibitor", "concentration": "10 µM", "endpoint": "remaining activity", "result": "16%"}
{"Compound": "COc1ccc2c(c1)O[C@H](c1ccc(OC)c(OC)c1)C[C@@H]2NC(=O)C1(c2ccc3c(c2)OC(F)(F)O3)CC1", "observed": "cell-free assay", "method": "competition with immobilised ligand", "concentration": "1 µM", "endpoint": "remaining binding", "result": "99%"}
{"Compound": "Oc1cccc(-c2nc(N3CCOCC3)c3oc4ncccc4c3n2)c1", "observed": "enzyme activity", "mode": "inhibitor", "concentration": "10 µM", "endpoint": "remaining activity", "result": "106%"}
{"Compound": "Cc1ccc(Nc2nccc(N(C)c3ccc4c(C)n(C)nc4c3)n2)cc1S(N)(=O)=O", "observed": "enzyme activity", "mode": "inhibitor", "concentration": "10 µM", "endpoint": "inhibition", "result": "-2%"}
{"Compound": "Cc1cc(-n2nc(Cc3cc(F)cc(C(F)(F)F)c3)nc2C)ccc1C(N)=O", "observed": "cell-free assay", "method": "competition with immobilised ligand", "concentration": "1 µM", "endpoint": "remaining binding", "result": "100%"}
